Assay [1] in a line: Selectivity ratio of IC50 for CB1 receptor in Sprague-Dawley rat brain membranes to IC50 for human CB2 receptor. It is filed as cell membranes. The following applies: Membrane.
For assay [2], the target named is Cannabinoid receptor 1 (Rattus norvegicus, UniProt P20272). Description: Displacement of [3H]CP-55940 from CB1 receptor in Sprague-Dawley rat brain membranes after 1 hr by liquid scintillation spectrophotometry. It is filed as cell membranes, Membrane. The gist of the method: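 Membranes from whole rat brain (CB1) or human CB2-expressing CHO cells (CB2) were incubated 1 hr at 30°C with 1 nM [3H]CP-55,940 and six competitor concentrations (0.1 nM–10 μM). Buffer contained 5 mg/ml BSA, ethanol ≤0.4%. Nonspecific binding was defined with 1 μM CP-55,940. Separation on polyethyleneimine-treated GF/B filters, then scintillation counting. IC50 from log-linear regression, Ki via Cheng-Prusoff; triplicate, 3–6 repeats.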
Sequence of Cannabinoid receptor 1 (Rattus norvegicus, UniProt P20272) (P20272 whole entry): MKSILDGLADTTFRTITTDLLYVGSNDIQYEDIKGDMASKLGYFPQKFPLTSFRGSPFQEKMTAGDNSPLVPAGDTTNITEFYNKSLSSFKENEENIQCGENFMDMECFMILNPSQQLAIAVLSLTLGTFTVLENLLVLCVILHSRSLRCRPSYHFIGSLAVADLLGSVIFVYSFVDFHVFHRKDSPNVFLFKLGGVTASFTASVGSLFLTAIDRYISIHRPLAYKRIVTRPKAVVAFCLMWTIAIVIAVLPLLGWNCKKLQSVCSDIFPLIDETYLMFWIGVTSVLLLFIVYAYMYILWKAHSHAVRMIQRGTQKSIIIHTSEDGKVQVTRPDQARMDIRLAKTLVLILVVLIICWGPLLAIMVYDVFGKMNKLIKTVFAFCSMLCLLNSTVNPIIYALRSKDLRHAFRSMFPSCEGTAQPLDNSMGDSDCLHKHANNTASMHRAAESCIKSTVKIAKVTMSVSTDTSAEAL
In general terms: Displacement assays read how much labelled ligand stays bound in the presence of the test substance.

For assay [3], the target named is T1, Cannabinoid receptor 2 (Homo sapiens, UniProt P34972). Description: Agonist activity at human CB2 receptor expressed in CHO cells assessed as stimulation of [35S]GTPgammaS binding after 1.5 hrs by liquid scintillation spectrophotometry relative to CP-55940. Format: functional, cell-based. The gist of the method:
(§1)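 Membranes from CB2-CHO cells grown in DMEM/Ham F-12 with G418 and 5% fetal calf serum. Reactions used 10 μg membrane protein with 10 μM GDP, 0.1 nM radiolabelled GTPγS, 1 mg/mL BSA and varied drug concentrations in NaCl/EGTA Tris buffer pH 7.4, for 1.5 hr at 30°C. Nonspecific binding (unlabeled GTPγS) subtracted; filtration, scintillation counting. Nonlinear regression; Emax relative to 3 μM CP-55,940; mean ± SEM, ≥3 experiments in triplicate.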
(GTPγS is a poorly hydrolysed GTP analogue; its binding reports G protein activation.)

Assay [4] concerns the target T1, Cannabinoid receptor 2. Briefly: Agonist activity at human CB2 receptor expressed in CHO cells assessed as stimulation of [35S]GTPgammaS binding after 1.5 hrs by liquid scintillation spectrophotometry. It is filed as functional, cell-based. In a few lines: as §1
Assay [5] has as its target T1, Cannabinoid receptor 2. Description: Displacement of [3H]CP-55940 from human CB2 receptor expressed in CHO cells after 1 hr by liquid scintillation spectrophotometry. Format: cell-based.
The target in assay [6] is Cannabinoid receptor 1 (Homo sapiens, UniProt P21554). Description: Binding affinity to CB1 receptor.
Sequence of Cannabinoid receptor 1 (Homo sapiens, UniProt P21554) (P21554 whole entry): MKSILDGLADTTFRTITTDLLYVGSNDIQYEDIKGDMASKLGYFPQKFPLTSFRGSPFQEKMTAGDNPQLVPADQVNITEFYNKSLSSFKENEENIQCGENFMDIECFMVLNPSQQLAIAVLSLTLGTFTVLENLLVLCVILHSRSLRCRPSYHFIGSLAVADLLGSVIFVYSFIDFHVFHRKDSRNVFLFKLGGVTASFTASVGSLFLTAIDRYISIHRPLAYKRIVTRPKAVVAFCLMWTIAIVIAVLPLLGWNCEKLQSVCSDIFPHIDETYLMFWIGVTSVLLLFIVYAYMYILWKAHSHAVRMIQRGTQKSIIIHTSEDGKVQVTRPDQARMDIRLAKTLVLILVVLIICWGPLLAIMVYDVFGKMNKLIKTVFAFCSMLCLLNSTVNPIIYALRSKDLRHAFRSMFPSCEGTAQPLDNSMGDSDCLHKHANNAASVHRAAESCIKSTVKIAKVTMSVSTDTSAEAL
In assay [7] the target is T1, Cannabinoid receptor 2. Briefly: Binding affinity to CB2 receptor.

SMILES strings stand for the structures. A value given as a limit tells only on which side of the number the result lay.

Broadly, the Ki is a measure of affinity in units of concentration, obtained from inhibition or displacement. A low value points to tighter binding. By Emax is commonly meant the size of the effect at its maximum, as opposed to the concentration needed. One may read the EC50 as the midpoint of the concentration-response curve.

T1 sequence (P34972 whole entry): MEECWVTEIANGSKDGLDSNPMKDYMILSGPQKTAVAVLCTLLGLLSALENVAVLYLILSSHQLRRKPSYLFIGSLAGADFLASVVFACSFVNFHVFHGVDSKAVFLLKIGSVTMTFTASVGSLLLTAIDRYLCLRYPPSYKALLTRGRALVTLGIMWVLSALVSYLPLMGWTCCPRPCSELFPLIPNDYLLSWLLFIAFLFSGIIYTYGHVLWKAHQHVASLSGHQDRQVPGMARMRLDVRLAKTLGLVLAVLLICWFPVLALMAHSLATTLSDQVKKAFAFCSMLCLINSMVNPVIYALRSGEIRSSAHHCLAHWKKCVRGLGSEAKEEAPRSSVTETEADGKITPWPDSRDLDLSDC

Regarding `CCCCCCC(C)(C)c1cc(Br)c2c(c1)OC(C)(C)[C@@H]1CC=C(C)C[C@@H]21`, the Ratio Ki in assay [1] worked out at 27. In addition, the Ki on Cannabinoid receptor 1 [2] was 562 nM; on Cannabinoid receptor 2 [5], 34 nM. Besides, the Emax on Cannabinoid receptor 2 [3] is 91%. Besides, the EC50 on Cannabinoid receptor 2 [4] amounted to 15 nM.

With `CCCC(C)(C)c1cc(Br)c2c(c1)OC(C)(C)[C@@H]1CC=C(C)C[C@@H]21`, the Ratio Ki in assay [1] turned out to be 38. Further, the Ki is more than 10000 nM at Cannabinoid receptor 1 [2] and 265 nM at Cannabinoid receptor 2 [5].

In the case of `CCCCCCC(C)(C)c1ccc2c(c1)OC(C)(C)[C@@H]1CC=C(CO)C[C@@H]21`, the Ki at Cannabinoid receptor 1 [6] is 1.2 nM; at Cannabinoid receptor 2 [7], 0.032 nM.

As for `CCCCCc1cc(Br)c2c(c1)OC(C)(C)[C@@H]1CC=C(C)C[C@@H]21`, the Ratio Ki in assay [1] turned out to be 18. The Ki on Cannabinoid receptor 1 [2] is more than 10000 nM; at Cannabinoid receptor 2 [5] it was 555 nM.

For `CCCCC(C)(C)c1cc(Br)c2c(c1)OC(C)(C)[C@@H]1CC=C(C)C[C@@H]21`, in assay [1], the Ratio Ki stood at 16. Besides, the Ki was found to be 1140 nM at Cannabinoid receptor 1 [2] and 71 nM on Cannabinoid receptor 2 [5].

As for `CCCCCC(C)(C)c1cc(Br)c2c(c1)OC(C)(C)[C@@H]1CC=C(C)C[C@@H]21`, the Ratio Ki in assay [1] turned out to be 52. For the same molecule, the Ki on Cannabinoid receptor 1 [2] is 1440 nM; at Cannabinoid receptor 2 [5], 28 nM. The Emax at Cannabinoid receptor 2 [3] came to 92.3%. Further, the EC50 at Cannabinoid receptor 2 [4] came out at 28.6 nM.

For `CCCC(C)(C)c1ccc2c(c1)OC(C)(C)[C@@H]1CC=C(C)C[C@@H]21`, in assay [1], the Ratio Ki stood at 294. Moreover, the Ki at Cannabinoid receptor 1 [2] amounted to 677 nM. The Emax at Cannabinoid receptor 2 [3] turned out to be 112%. Further, on Cannabinoid receptor 2 [4], the EC50 was 4 nM.

On to `CCCCCCC(C)(C)c1ccc2c(c1)OC(C)(C)[C@@H]1CC=C(C)C[C@@H]21`, for which the Ki was 23 nM at Cannabinoid receptor 1 [6] and 2.9 nM at Cannabinoid receptor 2 [7].

For the origin of these results see ChEMBL document CHEMBL1275360, “1-Bromo-3-(1',1'-dimethylalkyl)-1-deoxy-Δ(8)-tetrahydrocannabinols: New selective ligands for the cannabinoid CB(2) receptor” (Bioorg Med Chem, 2010).
